Data as given in ChEMBL document CHEMBL4706495, “A novel class of small molecule inhibitors with radioprotective properties” (Eur J Med Chem, 2020).

Tests used:
Jurkat [1] = test: Cytotoxicity against human Jurkat cells assessed as cell viability at 10 uM measured after 48 hrs by WST-1 assay relative to control; assay type: functional; settings: read-out: Activity
Outline: (§1)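 Ten-line human panel (9 cancer, 1 non-cancerous). Cells were seeded at a pre-established optimal density (500–30 × 10³ per well) and settled overnight. Compounds came from 10 mM DMSO stocks and were tested at two concentrations. WST-1 readout followed the manufacturer's protocol at the end of cultivation. Viability is expressed as % of untreated control cells, mean of three independent experiments.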

MOLT-4 [2] = test: Cytotoxicity against human MOLT-4 cells assessed as cell viability at 10 uM measured after 48 hrs by WST-1 assay relative to control; assay type: functional; settings: read-out: Activity; outline: as §1
A549 [3] = test: Cytotoxicity against human A549 cells assessed as cell viability at 10 uM measured after 48 hrs by WST-1 assay relative to control; assay type: functional; settings: read-out: Activity; outline: as §1
HT-29 [4] = test: Cytotoxicity against human HT-29 cells assessed as cell viability at 10 uM measured after 48 hrs by WST-1 assay relative to control; assay type: functional; settings: read-out: Activity; outline: as §1
PANC-1 [5] = test: Cytotoxicity against human PANC-1 cells assessed as cell viability at 10 uM measured after 48 hrs by WST-1 assay relative to control; assay type: functional; settings: read-out: Activity; outline: as §1
A2780 [6] = test: Cytotoxicity against human A2780 cells assessed as cell viability at 10 uM measured after 48 hrs by WST-1 assay relative to control; assay type: functional; settings: read-out: Activity; outline: as §1
HeLa [7] = test: Cytotoxicity against human HeLa cells assessed as cell viability at 10 uM measured after 48 hrs by WST-1 assay relative to control; assay type: functional; settings: read-out: Activity; outline: as §1
MCF7 [8] = test: Cytotoxicity against human MCF7 cells assessed as cell viability at 10 uM measured after 48 hrs by WST-1 assay relative to control; assay type: functional; settings: read-out: Activity; outline: as §1
SAOS-2 [9] = test: Cytotoxicity against human SAOS-2 cells assessed as cell viability at 10 uM measured after 48 hrs by WST-1 assay relative to control; assay type: functional; settings: read-out: Activity; outline: as §1
[10] = Cytotoxicity against human MRC5 cells assessed as cell viability at 10 uM measured after 48 hrs by WST-1 assay relative to control; assay type: cell-based; settings: read-out: Activity; outline: as §1
Jurkat [11] = test: Cytotoxicity against human Jurkat cells assessed as cell viability at 100 uM measured after 48 hrs by WST-1 assay relative to control; assay type: functional; settings: read-out: Activity; outline: as §1
MOLT-4 [12] = test: Cytotoxicity against human MOLT-4 cells assessed as cell viability at 100 uM measured after 48 hrs by WST-1 assay relative to control; assay type: functional; settings: read-out: Activity; outline: as §1
A549 [13] = test: Cytotoxicity against human A549 cells assessed as cell viability at 100 uM measured after 48 hrs by WST-1 assay relative to control; assay type: functional; settings: read-out: Activity; outline: as §1
HT-29 [14] = test: Cytotoxicity against human HT-29 cells assessed as cell viability at 100 uM measured after 48 hrs by WST-1 assay relative to control; assay type: functional; settings: read-out: Activity; outline: as §1
PANC-1 [15] = test: Cytotoxicity against human PANC-1 cells assessed as cell viability at 100 uM measured after 48 hrs by WST-1 assay relative to control; assay type: functional; settings: read-out: Activity; outline: as §1
A2780 [16] = test: Cytotoxicity against human A2780 cells assessed as cell viability at 100 uM measured after 48 hrs by WST-1 assay relative to control; assay type: functional; settings: read-out: Activity; outline: as §1
HeLa [17] = test: Cytotoxicity against human HeLa cells assessed as cell viability at 100 uM measured after 48 hrs by WST-1 assay relative to control; assay type: functional; settings: read-out: Activity; outline: as §1
MCF7 [18] = test: Cytotoxicity against human MCF7 cells assessed as cell viability at 100 uM measured after 48 hrs by WST-1 assay relative to control; assay type: functional; settings: read-out: Activity; outline: as §1
SAOS-2 [19] = test: Cytotoxicity against human SAOS-2 cells assessed as cell viability at 100 uM measured after 48 hrs by WST-1 assay relative to control; assay type: functional; settings: read-out: Activity; outline: as §1
[20] = Cytotoxicity against human MRC5 cells assessed as cell viability at 100 uM measured after 48 hrs by WST-1 assay relative to control; assay type: cell-based; settings: read-out: Activity; outline: as §1
A549 [21] = test: Cytotoxicity against human A549 cells assessed as reduction in cell viability incubated for 24 hrs by MTT assay; assay type: functional, cell-based; settings: A549, 24 h
Outline: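 A-549 cells in DMEM with 10% FBS and 1% penicillin-streptomycin were attached overnight. Compounds were prepared in PBS and serially diluted in DMEM, then incubated 24 h. Viability was read by colorimetric MTT reduction against an untreated control on each plate (100%). IC50 came from four-parameter nonlinear regression of the log concentration-response curve, mean ± SEM. MTC is the highest concentration not differing from control (t-test).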

A549 [22] = test: Cytotoxicity against human A549 cells assessed as maximum tolerated concentration incubated for 24 hrs by MTT assay; assay type: functional
Outline: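 A-549 cells in DMEM with 10% FBS and 1% penicillin-streptomycin, left to attach overnight. Compounds made up in PBS, serially diluted in DMEM, incubated 24 h, then viability read by MTT reduction against untreated controls on each plate. MTC taken as the highest concentration showing no significant difference from non-treated control (t-test).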

MOLT-4 [23] = test: Radioprotective activity against gamma irradiation-induced apoptosis in human MOLT-4 cells assessed as viable cells at 100 uM pretreated with compound for 1 hr followed by gamma irradiation and measured after 24 hrs by annexinV/propidium iodide staining based flow cytometry (reference value: 40 %); assay type: functional; settings: MOLT-4, light or radiation study, time 25 hrs, read-out: Activity
[24] = Toxicity in C57Bl/6 mouse assessed as mouth death at 100 mg/kg, ip measured after 30 days; assay type: organism-based; settings: in vivo, 720 h, time 30 day
Outline: (§2)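 Safety in C57Bl/6 mice (27 ± 3 g) given a single 100 mg/kg i.p. injection without irradiation. Deaths, adverse effects and body weight followed over 30 days against an untreated control group. Weight reported as change from day 0.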

[25] = Toxicity in C57Bl/6 mouse assessed as adverse effects at 100 mg/kg, ip measured after 30 days; assay type: organism-based; settings: in vivo, 720 h, time 30 day; outline: as §2
[26] = Toxicity in C57Bl/6 mouse assessed as average body weight at 100 mg/kg, ip and measured immediately (reference value: 26.3 +/- 2.4 g); assay type: organism-based; settings: in vivo
[27] = Toxicity in C57Bl/6 mouse assessed as average body weight at 100 mg/kg, ip measured after 30 days (reference value: 27 +/ 3.2 g); assay type: organism-based; settings: in vivo, 720 h, time 30 day
[28] = Toxicity in C57Bl/6 mouse assessed as change in body weight at 100 mg/kg, ip measured after 30 days (reference value: 103 +/- 12 %); assay type: organism-based; settings: in vivo, 720 h, time 30 day
Mus musculus [29] = test: Radioprotective activity in C57Bl/6 mouse assessed as median survival time at 100 mg/kg, ip administered 5 min prior to gamma-irradation at 8.5 Gy and measured after 30 days (reference value: 12 days); assay type: functional
Mus musculus [30] = test: Radioprotective activity in C57Bl/6 mouse assessed as average body weight at 100 mg/kg, ip administered 5 min prior to gamma-irradation at 8.5 Gy and measured immediately (reference value: 25.4 +/- 2.6 g); assay type: functional
[31] = Immuno-toxicity in C57Bl/6 mouse assessed as decrease in absolute number of lymphocytes at 100 mg/kg, ip measured after 7 to 12 days post-treatment by flow cytometry; assay type: organism-based; settings: in vivo, time 7-12 day

## Cc1ccccc1OCC(O)CN1CCN(CCO)CC1 (stereo unspecified)
Jurkat [1]
  viability at 10 µM: 106%
MOLT-4 [2]
  viability at 10 µM: 104%
A549 [3]
  viability at 10 µM: 95%
HT-29 [4]
  viability at 10 µM: 98%
PANC-1 [5]
  viability at 10 µM: 102%
A2780 [6]
  viability at 10 µM: 101%
HeLa [7]
  viability at 10 µM: 102%
MCF7 [8]
  viability at 10 µM: 103%
SAOS-2 [9]
  viability at 10 µM: 103%
[10]
  viability at 48 h, 10 µM: 97%
Jurkat [11]
  viability at 100 µM: 92%
MOLT-4 [12]
  viability at 100 µM: 86%
A549 [13]
  viability at 100 µM: 114%
HT-29 [14]
  viability at 100 µM: 151%
PANC-1 [15]
  viability at 100 µM: 116%
A2780 [16]
  viability at 100 µM: 79%
HeLa [17]
  viability at 100 µM: 96%
MCF7 [18]
  viability at 100 µM: 95%
SAOS-2 [19]
  viability at 100 µM: 84%
[20]
  viability at 48 h, 100 µM: 104%
A549 [21]
  IC50: 3.4 mM
A549 [22]
  MTD: 0.39 mM
MOLT-4 [23]
  viability at 100 µM: 62%
[24]
  Activity: Non-Toxic
[25]
  Activity: Non-Toxic
[26]
  Activity: 26.2 g
[27]
  Activity: 27.2 g
[28]
  Activity: 104%
Mus musculus [29]
  MST: 7 days
Mus musculus [30]
  Activity: 27.3 g
[31]
  Activity: Toxic
